From ChEMBL document CHEMBL4049427, “Use of Molecular Modeling to Design Selective NTS2 Neurotensin Analogues” (J Med Chem, 2017) come the findings set out here.

Square brackets hold non-standard residues; d marks the D form. Peptide text beside a SMILES is read from it. ξ: configuration not given here. ξOrn = NCCCC(N)C(=O)O

Experiment [1] addresses T1, Neurotensin receptor type 2 (Homo sapiens, UniProt O95665). The experiment is described as follows: Displacement of 125I-[Tyr3]-NT from human NTS2 receptor. Put shortly: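 Fresh membranes from 1321N1 cells stably expressing hNTS2 (DMEM, 10% FBS, G418). 50 μg membrane incubated with 255 pM 125I-[Tyr3]-NT in 50 mM Tris-HCl pH 7.5, 0.2% BSA with competitor 10^-11 to 10^-5 M, 30 min at 25 °C. Nonspecific binding defined with 10^-5 M NT[8-13]. Filtration, γ-counting. IC50 converted to Ki via Cheng−Prusoff; mean of at least three experiments.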
Background: In a radioligand displacement assay an active substance lowers the binding of a labelled ligand.

Experiment [2] is filed under the species Homo sapiens. The experiment is described as follows: Selectivity ratio of Ki for human NTS1 receptor expressed in CHOK1 cell membrane to Ki for human NTS2 receptor expressed in human 1321N1 cell membranes. It is filed as cell-based.
For experiment [3], the target named is Neurotensin receptor type 1 (Homo sapiens, UniProt P30989). Description: Displacement of 125I-[Tyr3]-NT from human NTS1 receptor expressed in CHOK1 cell membranes after 30 mins by gamma counting analysis.
The target of experiment [4] is T1, Neurotensin receptor type 2. The experiment is described as follows: Displacement of 125I-[Tyr3]-NT from human NTS2 receptor expressed in human 1321N1 cell membranes after 30 mins by gamma counting analysis. Put shortly: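 Fresh membranes from 1321N1 cells stably expressing hNTS2 (DMEM, 10% FBS, G418). Nonspecific binding defined with 10^-5 M NT[8-13]. Filtration, γ-counting. IC50 converted to Ki via Cheng−Prusoff; mean of at least three experiments.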

Experiment [5] in a line: Displacement of 125I-[Tyr3]-NT from HA-tagged human NTS1 R212E mutant receptor expressed in HEK293 cell membranes after 30 mins by gamma counting analysis. The essentials: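 Membranes from HEK293 cells transfected with human HA-tagged NTS1-R212E (10 μg DNA, PEI), prepared fresh 48 h post-transfection. 50 μg membrane incubated with 130 pM 125I-[Tyr3]-NT in 50 mM Tris-HCl pH 7.5, 0.2% BSA with competitor 10^-11 to 10^-5 M, 30 min at 25 °C. Nonspecific binding defined with 10^-5 M NT[8-13]. Filtration, γ-counting. IC50 converted to Ki via Cheng−Prusoff; at least three experiments.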

The species entered for experiment [6] is Homo sapiens. The experiment is described as follows: Selectivity ratio of Ki for human NTS1 receptor expressed in CHOK1 cell membranes to Ki for HA-tagged human NTS1 R212E mutant receptor expressed in HEK293 cell membranes. It is filed as cell-based. Put shortly:
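Ki was taken on two receptors. WT: 15 μg CHO-K1 hNTS1 membrane with 45 pM 125I-[Tyr3]-NT. R212E: HEK293 cells transfected by PEI with HA-tagged hNTS1-R212E, membranes made 48 h later; 50 μg membrane with 130 pM tracer. Both ran in Tris-HCl pH7.5 with 0.2% BSA, 30 min at 25 °C, with filtration and γ-counting. IC50 was converted to Ki by Cheng–Prusoff, and the ratio taken as WT Ki over mutant Ki.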

Chain of Neurotensin receptor type 1 (P30989 whole entry): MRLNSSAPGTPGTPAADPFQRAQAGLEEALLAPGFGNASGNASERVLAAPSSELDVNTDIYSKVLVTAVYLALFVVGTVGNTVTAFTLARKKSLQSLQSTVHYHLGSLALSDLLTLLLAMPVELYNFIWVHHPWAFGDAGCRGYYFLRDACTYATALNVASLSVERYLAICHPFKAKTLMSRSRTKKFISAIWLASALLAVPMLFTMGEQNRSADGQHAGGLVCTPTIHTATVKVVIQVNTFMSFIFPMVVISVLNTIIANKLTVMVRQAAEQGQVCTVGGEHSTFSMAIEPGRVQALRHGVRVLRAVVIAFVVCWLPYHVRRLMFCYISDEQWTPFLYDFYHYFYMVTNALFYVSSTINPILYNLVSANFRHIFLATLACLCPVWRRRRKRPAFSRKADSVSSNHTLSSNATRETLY
T1 sequence (O95665 whole entry): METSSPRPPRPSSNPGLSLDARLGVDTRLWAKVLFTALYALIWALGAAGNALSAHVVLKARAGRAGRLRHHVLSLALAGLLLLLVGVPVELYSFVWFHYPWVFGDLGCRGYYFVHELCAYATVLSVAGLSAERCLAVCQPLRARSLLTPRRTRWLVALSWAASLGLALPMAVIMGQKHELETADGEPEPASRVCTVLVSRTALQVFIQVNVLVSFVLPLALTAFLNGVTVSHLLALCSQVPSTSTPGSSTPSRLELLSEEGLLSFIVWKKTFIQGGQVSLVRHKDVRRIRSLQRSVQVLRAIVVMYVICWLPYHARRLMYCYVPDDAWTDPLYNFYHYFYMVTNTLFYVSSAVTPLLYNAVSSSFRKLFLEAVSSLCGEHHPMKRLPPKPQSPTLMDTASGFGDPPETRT

The term Ki denotes the equilibrium dissociation constant of an inhibitor or competing ligand from its target. With `CC[C@H](C)[C@H](NC(=O)[C@H](Cc1ccc(O)cc1)NC(=O)[C@@H]1CCCN1C(=O)[C@H](CCCCN)NC(=O)[C@@H](N)CCCCN)C(=O)N[C@@H](CC(C)C)C(=O)O`, the Ki in experiment [1] came to 0.00095 µM.
For the molecule H-KKPKIL-OH, the Ratio Ki in experiment [2] was 21.8; in experiment [6] it was 28.6. For the same molecule, the inhibitory constant (Ki) was 5.7 µM in experiment [3], 0.262 µM in experiment [4] and 0.199 µM in experiment [5].
Turning to `CC[C@H](C)[C@H](NC(=O)[C@H](Cc1ccc(O)cc1)NC(=O)[C@@H]1CCCN1C(=O)[C@H](CCCNC(=N)N)NC(=O)[C@@H](N)CCCNC(=N)N)C(=O)N[C@@H](CC(C)C)C(=O)O`, in experiment [5], the Ki came out at 0.00469 µM.
For H-KKPDIL-OH, the Ki was > 10 µM in experiment [3], 4.2 µM in experiment [4] and > 10 µM in experiment [5].
`CC[C@H](C)[C@H](NC(=O)C(CCCN)NC(=O)[C@@H]1CCCN1C(=O)[C@H](CCCCN)NC(=O)[C@@H](N)CCCCN)C(=O)N[C@@H](CC(C)C)C(=O)O` (stereo partly drawn) (H-KKP[ξOrn]IL-OH): the values for the Ki in experiment [3] and in experiment [4] were > 10 µM and 0.619 µM, respectively.
Regarding H-KKPHIL-OH, the Ratio Ki in experiment [2] was found to be 0.96. Also, the Ki was determined as 0.456 µM in experiment [3] and 0.474 µM in experiment [4].
On to `CC[C@H](C)[C@H](NC(=O)[C@H](CCCCN)NC(=O)[C@@H]1CCCN1C(=O)[C@H](CCCCN)NC(=O)[C@@H](N)CCCCN)C(=O)N[C@H](C[Si](C)(C)C)C(=O)O`, for which the Ratio Ki in experiment [2] was found to be 9.9; in experiment [6], 5.22. The molecule also showed a Ki in experiment [4] of 0.067 µM.
With H-KKPEIL-OH, the Ki in experiment [3] was > 10 µM; in experiment [4] it was 1.6 µM; in experiment [5], > 10 µM.
Consider `CC[C@H](C)[C@H](NC(=O)[C@H](CCCCN)NC(=O)[C@@H]1CCCN1C(=O)[C@H](CCCCN)NC(=O)[C@@H](N)CCCCN)C(=O)N[C@@H](C[Si](C)(C)C)C(=O)O`, for which the Ki stood at 0.663 µM in experiment [3] and 0.127 µM in experiment [5].
